Test results from PMC7424737 (ACS Omega, 2020).
Converted amounts (≈) assume the structure as drawn.

Key:
TMV [1] = assay: Anti-TMV curative activity in vivo, half-leaf method; set-up: species or system tobacco mosaic virus; settings: against TMV in vivo at 500 mg/L (500 μg/mL); average of three replicates ± SD
Outline: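 Five-leaf-stage tobacco plants were dusted with emery and rub-inoculated with TMV. After 0.5 h the emery was rinsed off with water and the leaves left to dry. Test compound solution went on the left half-leaf and blank solution on the right. Lesions were counted per half 3–4 days later, and inhibition (%) was calculated from treated versus blank counts. Three repeats; ribavirin positive control.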

TMV [2] = assay: Anti-TMV inactivation; type: in vivo; settings: Tobacco mosaic virus, read-out: EC50 of inactivation effect activity
Outline: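 TMV was mixed with test compound for 0.5 h. The mixture was rubbed onto the right half-leaf of tobacco plants, and the left half received the same virus dose alone. Lesions were counted 3–4 days later. Inhibition (%) was calculated from lesion numbers versus the blank-control half. Three repeats; ribavirin positive control.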

[3] = biological target: T1, TMV-coat protein (TMV-CP) (Tobacco mosaic virus, UniProt P69687); assay: Microscale thermophoresis; type: binding
T1 sequence (P69687 2-159 limits assumed): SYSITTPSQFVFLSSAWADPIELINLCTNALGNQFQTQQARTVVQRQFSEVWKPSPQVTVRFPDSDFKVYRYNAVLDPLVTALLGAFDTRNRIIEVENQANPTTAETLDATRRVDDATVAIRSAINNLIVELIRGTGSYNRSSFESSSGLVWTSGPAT
Outline: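 Test compound binding to TMV coat protein was measured by microscale thermophoresis to give a dissociation constant (Kd). Ningnanmycin and ribavirin served as positive controls. Each test was repeated three times.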

- EC50 (TMV [2]): 138 ± 4.2 µg/mL (≈ 566 µM)
- Kd [3]: 223 ± 66.2 µM
SMILES: NC(=O)c1ncn([C@@H]2O[C@H](CO)[C@@H](O)[C@H]2O)n1 [ribavirin]
- curative effect activity (TMV [1]): 49.3 ± 7.5%
